CHRM5 antagonist – blocks acetylcholine activation of human M5 receptor. P08912. CHO-hM5 cells, Fluo-8 calcium fluorescence, ACh EC80. inhibition, % at 3 µM. hit rate 0.59% among 360,000. AID 624040;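 active = inhibition above a per-plate cutoff, the mean of that plate's test compounds plus 3 SD, cut at about 27% in these data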
M5 PAM – positive allosteric modulators of human muscarinic M5 receptor. P08912. CHO-K1 hM5, Fluo-8 calcium, ACh EC20 PAM; 0% = ACh EC20, 100% = ACh EC100. activation, % at 3 µM. hit rate 0.3% among 360,000;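 active = activation above the run cutoff, the mean activation of all test compounds plus 3 SD, cut at about 18% in these data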
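Assay system: CHO-K1 hM5 cells. Also added: acetylcholine at EC20 concentration, added after compound. Dosing: 3 µM, single dose. Times: compound preincubation 140 s before EC20 acetylcholine addition. Signal: Fluo-8 calcium fluorescence. Measure: % activation relative to EC20 and EC100 ACh responses. Repeats: singlicate, one well per test compound.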
M5 ag – agonists of human muscarinic M5 receptor (CHRM5); P08912; CHO-K1 hM5 cells, Fluo-8 calcium fluorescence; 0% DMSO wells, 100% maximal acetylcholine response; activation, % at 3 µM; hit rate 0.19% among 360,000; AID 624037;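 active = activation above the run's mean over test compounds plus 3 SD, cut at about 23% in these data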;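 also: signal is peak over basal fluorescence ratio across the kinetic read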
CHRM4 agonist – CHRM4 agonism in calcium assay; P08173; CHO-K1 hM4/Gqi5, Fluo-8 calcium fluorescence; vehicle 0%, full acetylcholine response 100%; activation, % at 3 µM; hit rate 0.14% among 360,000; AID 624127;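 active = activation above the run mean over all test wells plus 3 SD, cut at about 32% in these data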;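 also: peak over basal fluorescence ratio per well then scaled between controls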
Target sequence (P08173 whole entry, looked up): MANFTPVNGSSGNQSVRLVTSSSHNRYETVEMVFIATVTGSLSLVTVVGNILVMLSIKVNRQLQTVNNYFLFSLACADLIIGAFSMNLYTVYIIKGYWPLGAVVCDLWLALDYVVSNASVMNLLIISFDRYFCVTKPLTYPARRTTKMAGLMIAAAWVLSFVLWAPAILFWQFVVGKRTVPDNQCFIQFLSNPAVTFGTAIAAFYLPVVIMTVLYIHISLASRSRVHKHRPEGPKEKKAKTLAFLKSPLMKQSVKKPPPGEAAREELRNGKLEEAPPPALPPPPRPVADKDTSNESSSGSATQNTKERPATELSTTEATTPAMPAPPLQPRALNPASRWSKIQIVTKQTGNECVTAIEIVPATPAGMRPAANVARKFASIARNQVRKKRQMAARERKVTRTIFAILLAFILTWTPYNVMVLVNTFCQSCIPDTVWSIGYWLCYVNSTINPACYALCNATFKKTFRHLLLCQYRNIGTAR
M4 PAM – potentiates acetylcholine response at human M4 receptor; hit rate 0.4% among 360,000; P08173; activation, % at 3 µM; CHO-K1 hM4/Gqi5, Fluo-8 calcium fluorescence, ACh EC20; 0% = ACh EC20, 100% = maximal ACh;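 active = activation above its plate's cutoff, the mean activation of sample wells plus 3 SD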
M4 antag – blocks acetylcholine activation of human M4 receptor. P08173. CHO-hM4 cells, ACh EC80, Fluo-8 calcium fluorescence. inhibition, % at 3 µM. hit rate 0.73% among 360,000. AID 624125;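 active = inhibition above its plate's cutoff, the mean inhibition of sample wells plus 3 SD, cut at about 27% in these data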
A number is an active result; i = inactive. An excerpt weighted towards active compounds, which were near 1.8% of everything screened.

SMILES	CHRM5 antagonist	M5 PAM	M5 ag	CHRM4 agonist	M4 PAM	M4 antag
COCCN(C(=O)CCl)C(C(=O)NC1CCCCC1)c1ccccc1C (stereo not given)	i	i	i	i	i	i
CC(C)(C#CC(O)(c1ccccc1)c1ccccc1)N1CCCC1	69.5	i	i	i	i	79.3
COc1ccc(NC(=O)C2CCN(S(C)(=O)=O)CC2)c(OC)c1	i	i	i	i	i	i
CCS(=O)(=O)N1CCC(C(=O)Nc2ccc3c(c2)CCC3)CC1	i	i	i	i	i	i
CCCNC(=S)Nc1cccc(C(F)(F)F)c1	i	i	i	i	i	i
Cn1c(=Nc2ccc(N3CCOCC3)cc2)ccc2ccccc21	39	i	i	i	i	i
CC(=O)OCC1OC(n2cc(F)c(=O)[nH]c2=O)C(OC(C)=O)C1OC(C)=O (stereo not given)	i	i	i	i	i	i
CCOc1ccc(C2CC=C(C(C)=O)CN2S(=O)(=O)c2ccc(C)cc2)cc1 (stereo not given)	i	i	i	i	i	i
COc1ccc(-c2csc(NC(=O)c3ccc(S(C)(=O)=O)cc3)n2)cc1	i	i	23.4	i	i	i
CCOC(=O)c1sc2nc(OCc3cccnc3)cc(C)c2c1N	i	i	i	i	31.8	i
COc1ccc(OC)c(S(=O)(=O)N2CCCCCC2)c1	i	i	i	i	i	i
COc1cc(C=C2C(=O)C=CC2=O)ccc1O	i	i	i	i	i	31
Cc1ccc(C)c(S(=O)(=O)NCc2ccc(C(=O)N3CCN(C)CC3)cc2)c1	i	i	i	i	20.4	i
Cc1ccc(Nc2nc(-c3c(C)nc4ccccn34)cs2)cc1	i	i	i	i	i	27
Cn1c(SCC(=O)c2cc(Cl)c(Cl)s2)nnc1-c1ccco1	i	19	i	i	i	i
CN1C(=O)/C(=C/c2ccc(C(F)(F)F)cc2)Sc2ccc(C(=O)N3CCN(c4ccccn4)CC3)cc21	37	i	i	i	i	i
CC(=O)c1ccc(NC(=O)[C@@H]2CCCN2C2=NS(=O)(=O)c3ccccc32)cc1	i	i	i	i	i	i
CCCC#CCN1CCN(C23CC4CC(CC(C4)C2)C3)CC1	i	i	i	i	i	27.9
COc1ccc(/C=C/C(=O)NC(=S)N2CCN(c3ccccn3)CC2)cc1OC	i	i	i	i	i	i
COc1cccc2c(=O)n(CC(=O)NCCc3ccccc3)ccc12	i	i	i	i	i	29.5
O=[N+]([O-])c1ccc(N2CCN(C(=S)Nc3ccc(F)cc3F)CC2)cc1	34	i	i	i	i	i
Cc1ccc(C(=O)Nc2cccc(N3C(=O)C4CCC(C)CC4C3=O)c2)cc1 (stereo not given)	i	i	i	i	i	i
Cc1nn(-c2ccc(Cl)cc2)c(Cl)c1/C=N/NC(=O)c1ccc(NS(=O)(=O)c2cccs2)cc1	i	i	i	i	i	i
Cc1ccc(CN2C(=O)c3ccccc3C2c2nnnn2-c2c(C)cccc2C)cc1 (stereo not given)	i	i	i	i	i	i
CC(NS(=O)(=O)OCC(Cl)(Cl)Cl)c1ccc(C(C)(C)C)cc1 (stereo not given)	i	i	i	i	i	44.9
SMILES	CHRM5 antagonist	M5 PAM	M5 ag	CHRM4 agonist	M4 PAM	M4 antag
Cc1ccc(S(=O)(=O)N2CCC(N3CCN(C)CC3)CC2)cc1Cl	i	i	i	i	i	28
COc1ccc(NC(C)=O)cc1CP(=O)(c1ccccc1)c1ccccc1	i	i	i	i	i	i
CCc1cccc(C)c1NC(=S)NCC(c1cccnc1)N1CCOCC1 (stereo not given)	i	i	i	i	i	i
COc1ccc(N2C(=O)CSC23C(=O)N2c4c(cccc43)C(C)=CC2(C)C)cc1 (stereo not given)	i	i	i	i	i	i
Cc1cccc(OCCNC(=O)CCc2ccccc2)c1	i	i	i	i	i	i
CC(=O)Oc1ccc(N2C(=O)C3C4C=CC(CO)(O4)C3C2=O)cc1 (stereo not given)	i	i	i	i	i	i
Cc1ccc(NC(=O)[C@H](C)NC(=O)C2CCN(C(=O)[C@@H](NC(=O)OC(C)(C)C)C(C)C)CC2)cc1	i	i	i	i	17	i
N/C(=N\OC(=O)c1cccc([N+](=O)[O-])c1)c1cccnc1	i	i	i	i	25	i
C=CCC(CC=C)(NC(=O)c1ccccc1)c1ccccc1	i	i	i	i	i	i
COc1cc(-c2noc(C)c2C(=O)NCCc2ccccc2)cc(OC)c1OC	i	i	i	i	i	i
O=C(Nc1ccon1)c1ccc(OC2CCCC2)cc1	i	i	i	i	i	38
O=C(Cc1ccc(F)cc1)Nc1ccc(Cl)cn1	30	49	i	i	15	i
CCCCCc1c(-c2ccc(Cl)cc2)ncn1CCc1ccccc1OC	i	i	i	i	i	i
CCOCCN1CCN(C2c3ccccc3CSc3ccccc32)CC1 (stereo not given)	100.3	i	i	i	i	99.1
CC1CCCCN1C(=O)CSc1nnc(-c2ccco2)n1CC1CCCO1 (stereo not given)	i	i	i	i	30	i
COCCCNC(=O)c1csc([C@H]2C[C@H](O)[C@@H](CO)O2)n1	i	i	i	i	i	i
O=C(NCCCN1CCOCC1)c1ccc2c(c1)N(Cc1c(F)cccc1Cl)C(=O)CS2	i	i	i	i	i	58.2
Cn1nnnc1SCCNCc1ccccc1OCc1ccc(Cl)cc1	i	i	i	i	i	27
O=C(NCCc1cccs1)Nc1nnc([C@H]2C[C@H](O)[C@@H](CO)O2)s1	i	i	i	i	i	i
Clc1cccc2sc(N3CCOCC3)nc12	i	26	i	i	i	i
CCNC(=O)O/N=C1\CCCCC1c1ccc([N+](=O)[O-])cc1[N+](=O)[O-] (stereo not given)	i	i	i	i	i	i
Cc1cc(N2C(=O)C(=O)/C(=C(/O)c3ccc(F)cc3)C2c2ccc(F)cc2)no1 (stereo not given)	i	21.1	i	i	i	i
COc1ccc(C(CCN2CCCCC2)c2c(OC)cc(OC)c3c(-c4ccccc4)cc(=O)oc23)cc1 (stereo not given)	i	i	i	i	i	34
CCOC1=C2CN(S(=O)(=O)c3ccc(C)cc3)C(c3ccccc3)CC2N(S(=O)(=O)c2ccc(C)cc2)C(c2ccc(Br)cc2)C1 (stereo not given)	i	i	i	i	i	i
COc1ccc(Cn2c(O)c(C=Nc3ccccc3C(=O)O)c3ccccc3c2=O)cc1	i	i	i	i	i	i
Cc1ccc(/C=C2\SC(N3CCN(C(c4ccccc4)c4ccccc4)CC3)=NC2=O)o1	38.1	i	i	i	i	81.9
